Activity calls are given as the source filed them. No cut-off for these calls is given here.
How the values were obtained:
[1] = Antiproliferative activity against human BxPC3 cells after 72 hrs by SRB method; type: functional, cell-based; conditions: BXPC-3, 72 h
In short: (§1)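 SRB growth assay: cells exposed to compounds over a 100-fold concentration range for 72 h, then cell number quantified. IC50 calculated from the curves. Means of at least 3 experiments, each run in triplicate.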

[2] = Antiproliferative activity against human HCC827 cells after 72 hrs by SRB method; type: functional, cell-based; conditions: HCC827, 72 h; in short: as §1
[3] = Antiproliferative activity against human H460 cells after 72 hrs by SRB method; type: functional, cell-based; conditions: NCI-H460, 72 h; in short: as §1
[4] = Ratio of hydroxychloroquine IC50 to compound IC50 for human H460 cells; type: functional
BXPC-3 = test: Ratio of hydroxychloroquine IC50 to compound IC50 for human BxPC3 cells; type: functional
[5] = Ratio of hydroxychloroquine IC50 to compound IC50 for human HCC827 cells; type: functional
MDA-MB-231 = test: Cytotoxicity against human MDA-MB-231 cells after 72 hrs by MTT assay; type: functional, cell-based; conditions: MDA-MB-231, 72 h, pooled result: one value given for 7 cell lines, strains, targets or settings
NCI-H460 [6] = test: Inhibition of autophagy in human H460 cells assessed as increase in LC3-2 level at 10 uM after 24 hrs by immunoblot analysis
NCI-H460 [7] = test: Inhibition of autophagy in human H460 cells assessed as increase in punctate LC3 level after 24 hrs by immunoblot analysis; type: functional, cell-based
In short: (§2)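 H460 cells treated 24 h across a concentration series, or with 10 μM compound for varying times, or at 10 μM for 24 h. Cell extracts immunoblotted with anti-LC3 to separate LC3-I from autophagosome-bound LC3-II. Actin probed as loading control.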

NCI-H3122 = test: Inhibition of autophagy in human NCI-H3122 cells assessed as increase in punctate LC3 expression at 25 to 50 uM after 6 hrs by fluorescence microscopic analysis; type: functional, cell-based
In short: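 NCI-H3122 NSCLC cells transfected with a mCherry-EGFP-LC3B tandem reporter, then treated 6 h. Cells fixed and green, red and yellow fluorescent puncta examined by fluorescence microscopy.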

NCI-H460 [8] = test: Inhibition of autophagy in human H460 cells assessed as increase in punctate LC3 level at 10 uM by immunoblot analysis; type: functional, cell-based; conditions: TDE = time-dependent effect; in short: as §2
NCI-H460 [9] = test: Induction of apoptosis in human H460 cells at 25 to 75 uM after 24 hrs by annexin-V staining-based flow cytometry; type: functional, cell-based
In short: (§3)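 Apoptosis in treated H460 cells was detected by binding of APC-conjugated annexin V to surface phosphatidylserine, measured by flow cytometry. Means ± SD of 3 experiments; p < 0.05 taken as significant.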

NCI-H460 [10] = test: Inhibition of autophagy in human H460 cells assessed as increase in p62 level after 24 hrs by immunoblot analysis; type: functional, cell-based
In short: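 H460 cells exposed 24 h to a concentration series. Extracts immunoblotted for p62, with actin as loading control.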

Homo sapiens = species: Homo sapiens; test: Cmax in human at 1200 mg; type: ADME, organism-based; parameters: dose 1200 mg; conditions: in vivo
NCI-H460 [11] = test: Induction of apoptosis in human H460 cells after 24 hrs by annexin-V staining-based flow cytometry; type: functional, cell-based; in short: as §3
[12] = Inhibition of colony formation in human H460 cells at 6.5 to 100 uM treated for 24 hrs followed by incubation in drug free medium for 10 days by crystal violet staining-based assay relative to hydroxychloroquine; type: functional, NCI-H460
In short: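 H460 cells exposed to drug for 24 h, after which medium was replaced with drug-free medium. Colonies grew for another 10 days and were stained with crystal violet.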

[13] = Cytotoxicity against human LN229 cells after 72 hrs by MTT assay; type: functional, cell-based; conditions: LN-229, 72 h
[14] = Cytotoxicity against human C8161 cells after 72 hrs by MTT assay; type: functional, cell-based; conditions: C8161, 72 h
[15] = Cytotoxicity against human 1205 Lu cells after 72 hrs by MTT assay; type: functional, cell-based
HT-29 = test: Cytotoxicity against human HT-29 cells after 72 hrs by MTT assay; type: functional, cell-based; conditions: HT-29, 72 h

Row | SMILES | IC50 [1] [µM] | IC50 [2] [µM] | IC50 [3] [µM] | Ratio IC50 [4] | Ratio IC50 (BXPC-3) | Ratio IC50 [5] | other results
1 | CN(CCNCc1cn(Cc2nc3cc(Cl)ccc3[nH]2)nn1)CCNc1ccnc2cc(Cl)ccc12 | 44 | 65 | 59 |  |  |  | 
2 | CN(CCNCc1cn(C(C)(C)C)nn1)CCNc1ccnc2cc(Cl)ccc12 | 39 | 56 | 79 |  |  |  | 
3 | CN(CCNCc1cn(-c2ccc(Cl)cc2)nn1)CCNc1ccnc2cc(Cl)ccc12 | 9.1 | 9.5 | 14 | 5.2 | 5.2 | 5.2 | 
4 | CCN(CC)CCNc1ccc(C)c2sc3ccccc3c(=O)c12 [LUCANTHONE] |  |  |  |  |  |  | IC50 (MDA-MB-231): 5.7 µM
5 | CN(CCNCc1cn(CCCn2nn[nH]c2=O)nn1)CCNc1ccnc2cc(Cl)ccc12 |  | > 200 | > 200 |  |  |  | 
6 | CN(CCNCc1cn(Cc2nc3ccccc3[nH]2)nn1)CCNc1ccnc2cc(Cl)ccc12 |  | 164 | 120 |  |  |  | 
7 | CN(CCNCc1cn(CC(=O)O)nn1)CCNc1ccnc2cc(Cl)ccc12 |  | > 200 | > 200 |  |  |  | 
8 | CN(CCNc1ccnc2cc(Cl)ccc12)Cc1cn(-c2ccnc3cc(Cl)ccc23)nn1 | 16 | 18 | 29 | 2.7 | 2.7 | 2.7 | 
9 | Clc1ccc2c(-n3cc(CNCc4cn(-c5ccnc6cc(Cl)ccc56)nn4)nn3)ccnc2c1 | 78 | 72 | 70 |  |  |  | 
10 | CN(CCNCc1cn(CCc2ccccc2)nn1)CCNc1ccnc2cc(Cl)ccc12 | 13 | 15 | 24 | 3.2 | 3.2 | 3.2 | 
11 | CN(CCNCc1cn(CCC(=O)Nc2ccccn2)nn1)CCNc1ccnc2cc(Cl)ccc12 |  | > 200 | > 200 |  |  |  | 
12 | CN(CCNCc1cn(CCn2c(=O)[nH]c3ccccc3c2=O)nn1)CCNc1ccnc2cc(Cl)ccc12 |  | > 200 | 147 |  |  |  | 
13 | CCN(CCO)CCCC(C)Nc1ccnc2cc(Cl)ccc12 (stereo not given) [HYDROXYCHLOROQUINE] | 33 | 65 | 74 |  |  |  | inhibition (NCI-H460 [6]): Active; inhibition (NCI-H460 [7]): Dose-dependent effect; inhibition (NCI-H3122): Active; inhibition (NCI-H460 [8]): tde; Activity (NCI-H460 [9]): Active; inhibition (NCI-H460 [10]): Dose-dependent effect; Cmax (Homo sapiens): 7 µM
14 | CN(CCNCc1cn(-c2ccc(Br)cc2)nn1)CCNc1ccnc2cc(Cl)ccc12 | 7.9 | 11 | 15 | 5 | 5 | 5 | 
15 | C#CCNCCN(C)CCNc1ccnc2cc(Cl)ccc12 |  | 105 | 69 |  |  |  | 
16 | CN(CCNCc1cn(CCc2c[nH]c3ccccc23)nn1)CCNc1ccnc2cc(Cl)ccc12 | 7.6 | 8.5 | 12 | 6 | 6 | 6 | 
17 | CN(CCNCc1cn(Cc2ccc(Br)cc2)nn1)CCNc1ccnc2cc(Cl)ccc12 | 8.7 | 9.3 | 12 | 5.7 | 5.7 | 5.7 | 
18 | CN(CCNCc1cn(-c2cccc(Cl)c2)nn1)CCNc1ccnc2cc(Cl)ccc12 | 12 | 9.4 | 17 | 4.7 | 4.7 | 4.7 | 
19 | CN(CCNCc1cn(CCCO)nn1)CCNc1ccnc2cc(Cl)ccc12 |  | > 200 | > 200 |  |  |  | 
20 | CN(CCNCc1cn(Cc2ccc(Cl)cc2)nn1)CCNc1ccnc2cc(Cl)ccc12 | 5.8 | 7.6 | 11 | 7 | 7 | 7 | inhibition (NCI-H460 [6]): Active; inhibition (NCI-H460 [7]): Dose-dependent effect; inhibition (NCI-H3122): Active; inhibition (NCI-H460 [8]): tde; Activity (NCI-H460 [11]): Dose-dependent effect; Ratio [12]: >10; Activity (NCI-H460 [9]): Active; inhibition (NCI-H460 [10]): Dose-dependent effect
21 | CN(CCNCc1cn(CC(=O)Nc2cccc3ccc(O)cc23)nn1)CCNc1ccnc2cc(Cl)ccc12 |  | 86 | 67 |  |  |  | 
22 | CN(CCNCc1cn(-c2ccc(F)cc2)nn1)CCNc1ccnc2cc(Cl)ccc12 | 12 | 19 | 34 | 2.8 | 2.8 | 2.8 | 
23 | CCN(CC)CCCC(C)Nc1ccnc2cc(Cl)ccc12 (stereo not given) [CHLOROQUINE] | 25 | 76 | 52 | 1.2 | 1.2 | 1.2 | IC50 [13]: 3.6 µM; IC50 [14]: 3.6 µM; IC50 [15]: 3.6 µM; Activity (NCI-H460 [9]): Active; IC50 (HT-29): 3.6 µM
24 | CN(CCNCc1cn(Cc2ccccc2)nn1)CCNc1ccnc2cc(Cl)ccc12 | 9.7 | 16 | 32 | 3.1 | 3.1 | 3.1 | 
25 | CN(CCNCc1cn(-c2ccccc2Cl)nn1)CCNc1ccnc2cc(Cl)ccc12 | 11 | 12 | 20 | 4 | 4 | 4 | 
26 | CN(CCNCc1cn(-c2ccnc3cc(Cl)ccc23)nn1)CCNc1ccnc2cc(Cl)ccc12 | 8.8 | 18 | 16 | 3.9 | 3.9 | 3.9 | 
27 | CN(CCNCc1cn(-c2ccccc2)nn1)CCNc1ccnc2cc(Cl)ccc12 | 10 | 26 | 25 | 2.9 | 2.9 | 2.9 | 
28 | CN(CCNCc1cn(-c2nc3ccccc3[nH]2)nn1)CCNc1ccnc2cc(Cl)ccc12 | 16 | 32 | 33 | 2.1 | 2.1 | 2.1 | 
29 | Clc1ccc2c(NCCNCc3cn(-c4ccnc5cc(Cl)ccc45)nn3)ccnc2c1 | 14 | 16 | 21 | 3.2 | 3.2 | 3.2 | 

Reference: ChEMBL document CHEMBL3421580, “Discovery of autophagy inhibitors with antiproliferative activity in lung and pancreatic cancer cells” (ACS Med Chem Lett, 2015)
